# From PubChem BioAssay
# Active and inactive are the calls of the source.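 The calls were made as follows, unless noted: active = viability loss from added drug above about 55%, and viability with drug at most 40%, in both replicates (limit read from the data, passing the limit was not always enough); inconclusive = both conditions met in only one replicate; inactive = neither replicate meets both conditions.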
# Key:
# [1] = Her2 expression decrease, cell viability multiplex – SKBR3 breast tumor cells, AlphaScreen, ATP viability, primary screen (AID 461;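 active = Her2 level under about 52% in both replicate screens, with viability over 70% of control, limit read from the data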;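 as to Her2 level: lower value means less Her2 protein in the cells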;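 as to viability: percent of carrier control wells set as 100% viability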); conditions: SKBR3 Her2 protein level, 18-24 h, measured here: SKBR3 viability, ATP luminescence, at 10 µM
# [2] = target: Receptor tyrosine-protein kinase erbB-2 (Homo sapiens) (UniProt P04626); assay: as above; conditions: 18-24 h, at 10 µM, stronger effect = lower value
# [3] = reduced viability of SK-BR-3 breast cancer cells – cell-based, 24 h, human, pilot screen (AID 572;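 active = viability at or below 10% of carrier control in both of two separate runs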;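 also: compound exposure lasted between 18 and 24 h rather than exactly 24 h; 100% = carrier-treated control wells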); conditions: SK-BR-3 viability, CellTiter-Glo luminescence, at 10 µM, stronger effect = lower value
# [4] = HUVEC growth inhibition – cell-based, human, primary screen (AID 575;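 active = viability at or below 30% in both replicate assays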;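 also: 100% = median of untreated cell wells with 0.1% DMSO on each plate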); conditions: HUVEC proliferation, CellTiter-Glo luminescence, 72 h; at 10 µM; stronger effect = lower value
# In short: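 Test system: primary human umbilical vein endothelial cells. Quantity: 1250 cells/well. Compound: single 10 µM dose, 0.1% DMSO, from 5x medium stock. Timing: 72 h treatment at 37 °C. Detection: ATP-based CellTiter-Glo luminescent read. Benchmarks: vehicle and MePR control wells. Format: 384-well plates coated with collagen.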
# [5] = H69AR cell proliferation blockers – human, duplicate replicates, primary screen (AID 580;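 active = viability at or under a set limit in both replicates, limit being median viability minus 3 SD, cut at about 48% in these data, passing the limit was not always enough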;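 also: 100% = mean luminescence of untreated wells and 0% = no signal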); conditions: H69AR lung tumor cells viability, ATP luminescence, 72 h; at 10 µM; stronger effect = lower value
# [6] = MRP1 drug-resistance reversers in H69AR cells – cell-based, doxorubicin co-treatment, pilot screen (AID 601); conditions: CellTiter-Glo, 72 h, at 10 µM; for differential viability (reversal): stronger effect = higher value
# [7] = yeast transport mutant growth inhibition pilot in 384-well plates, post-Golgi transport modulator project (AID 636; in the data active = inhibition above about 31%); conditions: absorbance 615 nm, about 18 h, stronger effect = higher value
# [8] = growth suppression of yeast trafficking mutant, preliminary HTS, modulators of trafficking downstream of Golgi apparatus project, 1536-format plate, OD 615 nm (AID 637; in the data active = inhibition above about 30%); conditions: yeast transport mutant growth, absorbance 615 nm, 18 h; stronger effect = higher value
# [9] = H69AR cells + 2 uM doxorubicin, measured here: viability with 2 uM doxorubicin, stronger effect = lower value
# [10] = H69AR cells, compound alone cytotoxicity
# Sequence of Receptor tyrosine-protein kinase erbB-2 (Homo sapiens) (P04626 whole entry, looked up): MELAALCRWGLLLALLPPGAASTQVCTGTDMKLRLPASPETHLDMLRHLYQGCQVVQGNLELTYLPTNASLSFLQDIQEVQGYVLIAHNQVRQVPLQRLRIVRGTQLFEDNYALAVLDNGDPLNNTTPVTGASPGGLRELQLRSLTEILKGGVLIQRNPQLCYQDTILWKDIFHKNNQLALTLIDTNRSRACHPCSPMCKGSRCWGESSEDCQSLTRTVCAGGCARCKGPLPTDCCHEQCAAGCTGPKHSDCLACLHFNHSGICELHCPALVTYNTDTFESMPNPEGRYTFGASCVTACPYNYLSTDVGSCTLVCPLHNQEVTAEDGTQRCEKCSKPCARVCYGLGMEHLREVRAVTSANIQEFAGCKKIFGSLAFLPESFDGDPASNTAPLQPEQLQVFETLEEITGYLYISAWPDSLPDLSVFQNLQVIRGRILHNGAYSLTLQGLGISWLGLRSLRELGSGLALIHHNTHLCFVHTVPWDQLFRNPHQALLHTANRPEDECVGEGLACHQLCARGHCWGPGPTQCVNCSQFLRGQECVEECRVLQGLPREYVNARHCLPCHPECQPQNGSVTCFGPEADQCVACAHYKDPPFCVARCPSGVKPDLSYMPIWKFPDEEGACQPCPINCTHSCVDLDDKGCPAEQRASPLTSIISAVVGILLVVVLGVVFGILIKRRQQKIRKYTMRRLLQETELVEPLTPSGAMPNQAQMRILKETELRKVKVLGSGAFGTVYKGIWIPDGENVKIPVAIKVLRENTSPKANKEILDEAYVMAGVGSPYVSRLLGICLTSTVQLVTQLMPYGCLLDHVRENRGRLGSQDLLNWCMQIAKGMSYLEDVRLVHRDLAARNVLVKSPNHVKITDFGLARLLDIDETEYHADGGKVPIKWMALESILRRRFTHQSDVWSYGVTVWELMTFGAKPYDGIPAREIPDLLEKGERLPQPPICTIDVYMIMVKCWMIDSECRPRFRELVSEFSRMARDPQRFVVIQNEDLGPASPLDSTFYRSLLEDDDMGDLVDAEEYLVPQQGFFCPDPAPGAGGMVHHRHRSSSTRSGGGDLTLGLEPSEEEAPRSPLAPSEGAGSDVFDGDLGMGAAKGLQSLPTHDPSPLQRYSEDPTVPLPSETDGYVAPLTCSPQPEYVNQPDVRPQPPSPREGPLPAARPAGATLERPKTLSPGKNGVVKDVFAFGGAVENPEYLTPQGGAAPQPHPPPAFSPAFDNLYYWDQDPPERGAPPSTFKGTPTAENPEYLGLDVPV
smiles,measurement,setting,value
CCCCc1cc(=O)oc2cc(C)cc(OC(C)C(=O)O)c12 (stereo not given),viability,[1],116%
same,Her2 level,[2],115% (inactive)
same,viability,[3],116% (inactive)
same,viability,[4],109% (inactive)
same,viability,[5],104% (inactive)
same,differential viability (reversal),[6]; H69AR cells + 2 uM doxorubicin,8.19% (inactive)
same,viability,[6]; [9],95.8%
same,viability,[6]; [10],104%
same,inhibition,[7],-2.3% (inactive)
same,inhibition,[8],-7.17% (inactive)
COc1cc(C(=O)Nc2cc(Cl)ccc2C)c(-n2cnnn2)cc1OC,viability,[1],102%
same,Her2 level,[2],98% (inactive)
same,viability,[3],102% (inactive)
same,viability,[4],92.6% (inactive)
same,viability,[5],94.9% (inactive)
same,differential viability (reversal),[6]; H69AR cells + 2 uM doxorubicin,4.13% (inactive)
same,viability,[6]; [9],90.8%
same,viability,[6]; [10],94.9%
same,inhibition,[7],-8% (inactive)
same,inhibition,[8],2.95% (inactive)
CCCOc1cccc(C2/C(=C(/O)c3ccccc3)C(=O)C(=O)N2CCN(C)C)c1 (stereo not given),viability,[1],108%
same,Her2 level,[2],93% (inactive)
same,viability,[3],108% (inactive)
same,viability,[4],99.5% (inactive)
same,viability,[5],91.6% (inactive)
same,differential viability (reversal),[6]; H69AR cells + 2 uM doxorubicin,2.56% (inactive)
same,viability,[6]; [9],89.1%
same,viability,[6]; [10],91.6%
same,inhibition,[7],-6.62% (inactive)
same,inhibition,[8],1.75% (inactive)
COCCNc1oc(-c2ccc(C)cc2)nc1C#N,viability,[1],102%
same,Her2 level,[2],81% (inactive)
same,viability,[3],102% (inactive)
same,viability,[4],113% (inactive)
same,viability,[5],85.9% (inactive)
same,differential viability (reversal),[6]; H69AR cells + 2 uM doxorubicin,8.44% (inactive)
same,viability,[6]; [9],77.5%
same,viability,[6]; [10],85.9%
same,inhibition,[7],-4.46% (inactive)
same,inhibition,[8],3.33% (inactive)
CCSc1ncc(C#N)c(=O)[nH]1,viability,[1],117%
same,Her2 level,[2],119% (inactive)
same,viability,[3],117% (inactive)
same,viability,[4],96.5% (inactive)
same,viability,[5],95% (inactive)
same,differential viability (reversal),[6]; H69AR cells + 2 uM doxorubicin,-2.66% (inactive)
same,viability,[6]; [9],97.6%
same,viability,[6]; [10],95%
same,inhibition,[7],-7.76% (inactive)
same,inhibition,[8],-3.28% (inactive)
O=C(O)CCC(=O)c1c[nH]c2ccccc12,viability,[1],88%
same,Her2 level,[2],114% (inactive)
same,viability,[3],88% (inactive)
same,viability,[4],88.4% (inactive)
same,viability,[5],95.6% (inactive)
same,differential viability (reversal),[6]; H69AR cells + 2 uM doxorubicin,-5.4% (inactive)
same,viability,[6]; [9],101%
same,viability,[6]; [10],95.6%
same,inhibition,[7],1.47% (inactive)
same,inhibition,[8],-4.76% (inactive)
O=C1CC(c2cccc(Cl)c2)Cc2nc(N3CCN(c4ccccc4)CC3)ncc21 (stereo not given),viability,[1],88%
same,Her2 level,[2],118% (inactive)
same,viability,[3],88% (inactive)
same,viability,[4],95.7% (inactive)
same,viability,[5],91.3% (inactive)
same,differential viability (reversal),[6]; H69AR cells + 2 uM doxorubicin,-0.02% (inactive)
same,viability,[6]; [9],91.3%
same,viability,[6]; [10],91.3%
same,inhibition,[7],1.3% (inactive)
same,inhibition,[8],2.67% (inactive)
O=C(C1CCCN(S(=O)(=O)c2cccs2)C1)N1CCc2ccccc2C1 (stereo not given),viability,[1],83%
same,Her2 level,[2],75.5% (inactive)
same,viability,[3],83% (inactive)
same,viability,[4],83.4% (inactive)
same,viability,[5],85.3% (inactive)
same,differential viability (reversal),[6]; H69AR cells + 2 uM doxorubicin,-6.37% (inactive)
same,viability,[6]; [9],91.7%
same,viability,[6]; [10],85.3%
same,inhibition,[7],-4% (inactive)
same,inhibition,[8],3.28% (inactive)
CCCc1cc(=O)n2[nH]c(-c3ccc(Br)cc3)cc2n1,viability,[1],90.5%
same,Her2 level,[2],71.5% (inactive)
same,viability,[3],90.5% (inactive)
same,viability,[4],56.2% (inactive)
same,viability,[5],73.1% (inactive)
same,differential viability (reversal),[6]; H69AR cells + 2 uM doxorubicin,-15.6% (inactive)
same,viability,[6]; [9],88.7%
same,viability,[6]; [10],73.1%
same,inhibition,[7],-2.76% (inactive)
same,inhibition,[8],-1.9% (inactive)
COC(=O)c1ccc(-c2ccc(CNCC(O)c3ccccc3)o2)cc1 (stereo not given),viability,[1],111%
same,Her2 level,[2],101% (inactive)
same,viability,[3],111% (inactive)
same,viability,[4],88.8% (inactive)
same,viability,[5],101% (inactive)
same,differential viability (reversal),[6]; H69AR cells + 2 uM doxorubicin,8.78% (inactive)
same,viability,[6]; [9],92.2%
same,viability,[6]; [10],101%
same,inhibition,[7],-2.03% (inactive)
same,inhibition,[8],1.83% (inactive)
O=C1CN(Cc2ccccc2)C(=NCc2ccco2)S1,viability,[1],97%
same,Her2 level,[2],74% (inactive)
same,viability,[3],97% (inactive)
same,viability,[4],97.7% (inactive)
same,viability,[5],86.7% (inactive)
same,differential viability (reversal),[6]; H69AR cells + 2 uM doxorubicin,4.9% (inactive)
same,viability,[6]; [9],81.8%
same,viability,[6]; [10],86.7%
same,inhibition,[7],-6.49% (inactive)
same,inhibition,[8],2.95% (inactive)
CCNCC(O)COCC(O)CNCC (stereo not given),viability,[1],88.5%
same,Her2 level,[2],86% (inactive)
same,viability,[3],88.5% (inactive)
same,viability,[4],88.3% (inactive)
same,viability,[5],99.7% (inactive)
same,differential viability (reversal),[6]; H69AR cells + 2 uM doxorubicin,5.55% (inactive)
same,viability,[6]; [9],94.2%
same,viability,[6]; [10],99.7%
same,inhibition,[7],-1.03% (inactive)
same,inhibition,[8],-0.5% (inactive)
COCCCNC(=O)CCc1nc(-c2ccccc2Cl)no1,viability,[1],102%
same,Her2 level,[2],95% (inactive)
same,viability,[3],102% (inactive)
same,viability,[4],103% (inactive)
same,viability,[5],93.3% (inactive)
same,differential viability (reversal),[6]; H69AR cells + 2 uM doxorubicin,-0.855% (inactive)
same,viability,[6]; [9],94.1%
same,viability,[6]; [10],93.3%
same,inhibition,[7],0.39% (inactive)
same,inhibition,[8],6.39% (inactive)
COc1ccc(-c2ccc(Nc3ccc(S(=O)(=O)N4CCCC4)cc3)nn2)cc1OC,viability,[1],77.5%
same,Her2 level,[2],70.5% (inactive)
same,viability,[3],77.5% (inactive)
same,viability,[4],61.6% (inactive)
same,viability,[5],53.6% (inactive)
same,differential viability (reversal),[6]; H69AR cells + 2 uM doxorubicin,-2.87% (inactive)
same,viability,[6]; [9],56.5%
same,viability,[6]; [10],53.6%
same,inhibition,[7],-6.8% (inactive)
same,inhibition,[8],-1.97% (inactive)
O=C(Nc1ccccc1)c1cccc(N2CCCC2=O)c1,viability,[1],93%
same,Her2 level,[2],114% (inactive)
same,viability,[3],93% (inactive)
same,viability,[4],104% (inactive)
same,viability,[5],103% (inactive)
same,differential viability (reversal),[6]; H69AR cells + 2 uM doxorubicin,18.2% (inactive)
same,viability,[6]; [9],84.8%
same,viability,[6]; [10],103%
same,inhibition,[7],-1.07% (inactive)
same,inhibition,[8],-9.52% (inactive)
O=C(CSc1nnnn1-c1ccc2c(c1)OCO2)NCc1cccs1,viability,[1],88%
same,Her2 level,[2],90.5% (inactive)
same,viability,[3],88% (inactive)
same,viability,[4],93.2% (inactive)
same,viability,[5],86.8% (inactive)
same,differential viability (reversal),[6]; H69AR cells + 2 uM doxorubicin,-7.04% (inactive)
same,viability,[6]; [9],93.8%
same,viability,[6]; [10],86.8%
same,inhibition,[7],-5.68% (inactive)
same,inhibition,[8],-1.64% (inactive)
